Consider 15 compounds from ChEMBL document CHEMBL3785056, “New imidazoquinoxaline derivatives: Synthesis, biological evaluation on melanoma, effect on tubulin polymerization and structure-activity relationships” (Bioorg Med Chem, 2016).

Molecules are shown by their SMILES. pIC50: −log10 of the molar value. Activity calls are given as the source filed them. The calls are words filed in the database; no cut-off is given here.

One may read the pIC50 as −log10 of the IC50, conventionally taken in molar units. By inhibition is commonly meant the share of the control response that was lost under treatment.

In assay [1] the test system is A-375. The experiment in a line: Antiproliferative activity against human A375 cells assessed as cell growth inhibition after 96 hrs by MTT assay. Type of assay: functional, cell-based. Particulars: A-375, 96 h. The method, boiled down: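 A375 cells in RPMI-1640 with 10% heat-inactivated FBS, 37 °C, 5% CO2, seeded 5000 cells/well and attached overnight. Exposed 96 h to […] in 1% DMSO/medium. MTT read at 570 nm after isopropanol/HCl solubilization. Survival given as % of vehicle control. IC50 taken from sigmoidal dose-response curves, at least three experiments in triplicate.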

The target in another assay is Tubulin (Sus scrofa) (UniProt P02554+P02550). The experiment in a line: Inhibition of pig brain tubulin polymerization at 5 uM by spectrophotometric analysis. The method, boiled down: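 Compound 5 µM final, DMSO as negative control. Polymerization at 37 °C followed by turbidity at 350 nm, with ice added after 45 min to check depolymerization. Given as % inhibition from three independent experiments.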
Tubulin (Sus scrofa), sequence (P02550 whole entry, looked up): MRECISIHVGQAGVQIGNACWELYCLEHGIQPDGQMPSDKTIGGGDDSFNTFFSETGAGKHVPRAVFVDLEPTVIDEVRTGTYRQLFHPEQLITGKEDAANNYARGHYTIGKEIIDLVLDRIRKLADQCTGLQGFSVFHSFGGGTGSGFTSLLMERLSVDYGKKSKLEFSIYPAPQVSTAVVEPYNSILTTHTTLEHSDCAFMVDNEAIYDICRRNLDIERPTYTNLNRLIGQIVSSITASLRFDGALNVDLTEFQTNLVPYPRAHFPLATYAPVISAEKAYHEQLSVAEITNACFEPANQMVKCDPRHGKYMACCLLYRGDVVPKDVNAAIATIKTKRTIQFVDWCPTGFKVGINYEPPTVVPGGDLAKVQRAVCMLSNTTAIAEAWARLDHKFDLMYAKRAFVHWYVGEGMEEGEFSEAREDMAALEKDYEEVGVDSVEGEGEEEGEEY
Tubulin (Sus scrofa), sequence (P02554 whole entry, looked up): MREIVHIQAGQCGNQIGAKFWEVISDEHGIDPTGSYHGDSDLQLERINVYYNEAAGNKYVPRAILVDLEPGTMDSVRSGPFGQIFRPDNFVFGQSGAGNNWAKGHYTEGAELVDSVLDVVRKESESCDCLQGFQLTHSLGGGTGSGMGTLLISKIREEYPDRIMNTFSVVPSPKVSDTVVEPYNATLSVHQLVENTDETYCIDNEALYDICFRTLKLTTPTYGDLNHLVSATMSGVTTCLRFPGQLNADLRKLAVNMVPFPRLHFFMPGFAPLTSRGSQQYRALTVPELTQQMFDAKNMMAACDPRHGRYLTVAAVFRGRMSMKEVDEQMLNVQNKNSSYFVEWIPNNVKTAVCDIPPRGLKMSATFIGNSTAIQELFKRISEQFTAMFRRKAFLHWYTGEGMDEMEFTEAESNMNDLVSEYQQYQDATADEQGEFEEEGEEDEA

The test system of assay [2] is A-375. In words: Cell cycle arrest in human A375 cells assessed as accumulation of cells at G2/M phase after 24 hrs by propidium iodide staining based flow cytometric analysis. Type of assay: functional. The procedure, abridged:
(§1)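 A375 cells treated 24 h, washed in PBS and pelleted at 400g, 4 °C. Pellet lysed in ice-cold hypotonic solution (PI 25 µg/ml, 0.1% trisodium citrate, RNase A, 0.1% Triton X-100) and held overnight on ice. DNA content read by flow cytometry, giving G0/G1, S and G2/M percentages.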

In assay [3] the test system is A-375. In words: Cell cycle arrest in human A375 cells assessed as effect on number of cells at S phase after 24 hrs by propidium iodide staining based flow cytometric analysis. Type of assay: functional. The method, boiled down: as §1
A general note: A flow cytometer gives signals particle by particle.

Assay [4] concerns A-375. The experiment in a line: Cell cycle arrest in human A375 cells assessed as effect on number of cells at G0/G1 phase after 24 hrs by propidium iodide staining based flow cytometric analysis. It is filed as functional. The procedure, abridged: as §1

As to `Nc1nc2ccccc2n2c(-c3cccc(O)c3)cnc12`, the negative logarithm of the IC50 (pIC50) with A-375 [1] is 5.62. The compound also gave an inhibition at Tubulin (Sus scrofa) of 11.3%.
In turn, `CNc1nc2ccccc2n2c(-c3ccc(OC)cc3)cnc12` yielded an inhibition at Tubulin (Sus scrofa) of 99%. The Activity result in the assay on A-375 [2], in the assay on A-375 [3] and in the assay on A-375 [4] was “Dose-dependent effect” throughout.
In the case of `CNc1nc2ccccc2n2c(-c3cc(OC)ccc3OC)cnc12`, the negative logarithm of the IC50 (pIC50) in the assay on A-375 [1] was 5.92. For the same compound, the inhibition on Tubulin (Sus scrofa) came to 3%.
With `CNc1nc2ccccc2n2c(-c3cccc(OC)c3O)cnc12`, in the assay on A-375 [1], the pIC50 is 7.11. For the same compound, on Tubulin (Sus scrofa), the inhibition was 90%.
On the same counts, the results for `CNc1nc2ccccc2n2c(-c3ccc(OC)c(OC)c3OC)cnc12` are 5.82 and “inactive”.
On to `CNc1nc2ccccc2n2c(-c3cc(OC)cc(OC)c3)cnc12`, for which the pIC50 in the assay on A-375 [1] is 6.66. In addition, on Tubulin (Sus scrofa), the inhibition came to 98.5%. Besides, the Activity entry in the assay on A-375 [2], with A-375 [3] and in the assay on A-375 [4] was “Dose-dependent effect” in each case.
Regarding `CNc1nc2ccccc2n2c(-c3c(OC)cc(OC)cc3OC)cnc12`, the pIC50 in the assay with A-375 [1] was 5.64. Moreover, the inhibition entry at Tubulin (Sus scrofa) was “inactive”.
Consider `CNc1nc2ccccc2n2c(-c3cc(OC)c(OC)c(OC)c3)cnc12`, for which the pIC50 in the assay on A-375 [1] was 5.74. Also, the inhibition result at Tubulin (Sus scrofa) is “inactive”.
For the compound `COc1cc2c(c(OC)c1OC)-c1ccc(OC)c(=O)cc1[C@@H](NC(C)=O)CC2` [COLCHICINE], in the assay with A-375 [1], the pIC50 is 8.00.
Take `COc1cccc(-c2cnc3c(N)nc4ccccc4n23)c1`: the negative logarithm of the IC50 (pIC50) with A-375 [1] was 6.70. The compound further gave an inhibition against Tubulin (Sus scrofa) of 41%.
On the same counts, the results for `CNc1nc2ccccc2n2c(-c3cccc(O)c3)cnc12` are 5.90 and “inactive”.
`CNc1nc2ccccc2n2c(-c3cccc(OC)c3OC)cnc12`: the pIC50 with A-375 [1] is 5.23. Besides, the inhibition result at Tubulin (Sus scrofa) is “inactive”.
Regarding `CNc1nc2ccccc2n2c(-c3cccc(OC)c3)cnc12`, on Tubulin (Sus scrofa), the inhibition is 84%. Also, the Activity entry in the assay on A-375 [2], with A-375 [3] and with A-375 [4] was “Dose-dependent effect” each time.
For `CNc1nc2ccccc2n2c(-c3ccccc3OC)cnc12`, the inhibition entry on Tubulin (Sus scrofa) was “inactive”.
As to `CNc1nc2ccccc2n2c(-c3ccc(OC)c(OC)c3)cnc12`, in the assay on A-375 [1], the pIC50 is 6.52. Moreover, on Tubulin (Sus scrofa), the inhibition came to 63%.
